Assay results from ChEMBL document CHEMBL1687712, “Antiviral effects of lamivudine, emtricitabine, adefovir dipivoxil, and tenofovir disoproxil fumarate administered orally alone and in combination to woodchucks with chronic woodchuck hepatitis virus infection” (Antimicrob Agents Chemother, 2008).
Calls of active or inactive are those of the source. No cut-off for these calls is given here.

Columns and labels:
[1] = test system: Woodchuck hepatitis virus; test: Antiviral activity against Woodchuck hepatitis virus infected in woodchuck assessed as reduction of viral RNA level per ug of total cell DNA at 15 mg/kg, po qd for 48 weeks (reference value: 34 +/- 20 pg); format: functional
Procedure, shortened: (§1)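 Chronic WHV-carrier woodchucks, 5 per group, 15 mg/kg/day oral once daily for 48 weeks in liquid diet. Needle liver biopsies were snap-frozen in liquid nitrogen and stored at −70°C. Hepatic WHV DNA replicative intermediates were quantified by Southern blot (pg/μg total cell DNA) and WHV RNA by Northern blot; group means ± SD were compared with pretreatment and placebo.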

[2] = test system: Woodchuck hepatitis virus; test: Antiviral activity against Woodchuck hepatitis virus infected in woodchuck assessed as reduction of viral antigen level in serum at 15 mg/kg, po qd measured on 36th week on 48 weeks study (reference value: 3.8 +/- 1.3 log10 ng/ml); format: functional
Marmota monax [3] = test: Toxicity in Woodchuck hepatitis virus infected woodchuck assessed as increase of liver alanine aminotransferase activity at 15 mg/kg, po qd for 48 weeks; format: organism-based; design: dose 15 mg/kg, route oral; details: in vivo, 8064 h
Procedure, shortened: (§2)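 Woodchucks chronically infected with WHV, 5 per group, received oral drug once daily in liquid diet for 48 weeks; placebo got diet only. Serum chemistry (GGT, ALP, ALT, AST, SDH, among others) was run 2 weeks pretreatment, at week 0, every other week to week 12, then monthly to week 48. Sampling continued at 2, 4, 6, 8 and 12 weeks post-treatment.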

Marmota monax [4] = test: Toxicity in Woodchuck hepatitis virus infected woodchuck assessed as increase of liver sorbitol dehydrogenase activity at 15 mg/kg, po qd measured on 4 to 24 weeks on 48 week study; format: organism-based; design: dose 15 mg/kg, route oral; details: in vivo; procedure, shortened: as §2
[5] = test system: Woodchuck hepatitis virus; test: Antiviral activity against Woodchuck hepatitis virus infected in woodchuck assessed as reduction of viral DNA replicative intermediate level per ug of total cell DNA at 15 mg/kg, po qd for 48 weeks measured on 60th week (reference value: 979 pg); format: functional; procedure, shortened: as §1
Marmota monax [6] = test: Toxicity in Woodchuck hepatitis virus infected woodchuck assessed as increase of liver alkaline phosphatase activity at 15 mg/kg, po qd for 48 weeks; format: organism-based; design: dose 15 mg/kg, route oral; details: in vivo, 8064 h; procedure, shortened: as §2
[7] = test system: Woodchuck hepatitis virus; test: Antiviral activity against Woodchuck hepatitis virus infected in woodchuck assessed as reduction of viral DNA replicative intermediate level per ug of total cell DNA at 15 mg/kg, po qd measured on 36th week on 48 weeks study (reference value: 1132 +/- 738 pg); format: functional; procedure, shortened: as §1
Marmota monax [8] = test: Toxicity in Woodchuck hepatitis virus infected woodchuck assessed as increase of serum gamma-glutamyltransferase activity at 15 mg/kg, po qd for 48 weeks; format: organism-based; design: dose 15 mg/kg, route oral; details: in vivo, 8064 h; procedure, shortened: as §2
[9] = test system: Woodchuck hepatitis virus; test: Antiviral activity against Woodchuck hepatitis virus infected in woodchuck assessed as frequency of hepatocytes expressing viral antigen at 15 mg/kg, po qd for 48 weeks; format: functional, Hepatocyte
Procedure, shortened: (§3)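 Chronic WHV-carrier woodchucks, 5 per group, given 15 mg/kg/day orally once daily for 48 weeks in liquid diet; placebo is diet alone. Liver biopsies at pretreatment, weeks 12, 36, 48 and 12 weeks after withdrawal. Cytoplasmic WHsAg staining scored 0–4: 1 ≤1%, 2 ≤2%, 3 ≤5%, 4 ≥10% of hepatocytes.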

[10] = test system: Woodchuck hepatitis virus; test: Antiviral activity against Woodchuck hepatitis virus infected in woodchuck assessed as frequency of hepatocytes expressing viral antigen at 15 mg/kg, po qd measured on 12th week on 48 weeks study; format: functional, Hepatocyte; procedure, shortened: as §3
[11] = test system: Woodchuck hepatitis virus; test: Antiviral activity against Woodchuck hepatitis virus infected in woodchuck assessed as absent of lesion in portal hepatitis at 15 mg/kg, po qd for 48 weeks; format: functional, organism-based; design: dose 15 mg/kg
Procedure, shortened: (§4)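 Adult chronic WHV-carrier woodchucks (neonatally inoculated), 5 per group, given drug once daily by dose syringe in semisynthetic liquid diet, for 48 weeks; placebo got diet alone. Ultrasound-guided needle liver biopsies under ketamine/xylazine anesthesia at pretreatment, weeks 12, 36, 48 and 12 weeks post-withdrawal. Biopsies were formalin-fixed, paraffin-embedded and H&E stained. Portal and lobular hepatitis were graded 0 (absent) to 4 (most severe).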

[12] = test system: Woodchuck hepatitis virus; test: Antiviral activity against Woodchuck hepatitis virus infected in woodchuck assessed as reduction of viral DNA replicative intermediate level per ug of total cell DNA at 15 mg/kg, po qd for 48 weeks (reference value: 995 +/- 736 pg); format: functional; procedure, shortened: as §1
[13] = test system: Woodchuck hepatitis virus; test: Antiviral activity against Woodchuck hepatitis virus infected in woodchuck assessed as reduction of viral DNA replicative intermediate level per ug of total cell DNA at 15 mg/kg, po qd measured on 12th week on 48 weeks study (reference value: 1495 +/- 890 pg); format: functional; procedure, shortened: as §1
Marmota monax [14] = test: Toxicity in Woodchuck hepatitis virus infected woodchuck assessed as change in body weight at 15 mg/kg, po qd for 48 weeks measured up to 60 weeks; format: organism-based; design: dose 15 mg/kg, route oral; details: in vivo
Procedure, shortened: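 Chronic WHV-carrier woodchucks, 5 per group, were dosed orally once daily in liquid diet for 48 weeks, with a placebo diet-only group. Body weights were monitored. Complete blood counts were taken 2 weeks pretreatment, at weeks 12, 36 and 48 of treatment, and 12 weeks after withdrawal. Values were compared with placebo controls.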

[15] = test system: Woodchuck hepatitis virus; test: Antiviral activity against Woodchuck hepatitis virus infected in woodchuck assessed as absent of lesion in lobular hepatitis at 15 mg/kg, po qd measured on 12th week on 48 weeks study; format: functional, organism-based; design: dose 15 mg/kg; procedure, shortened: as §4
[16] = test system: Woodchuck hepatitis virus; test: Antiviral activity against Woodchuck hepatitis virus infected in woodchuck assessed as reduction of viral antigen level in serum at 15 mg/kg, po qd for 48 weeks (reference value: 3.8 +/- 1.3 log10 ng/ml); format: functional
[17] = test system: Woodchuck hepatitis virus; test: Antiviral activity against Woodchuck hepatitis virus infected in woodchuck assessed as reduction of viral RNA level per ug of total cell DNA at 15 mg/kg, po qd measured on 36th week on 48 weeks study (reference value: 33 +/- 21 pg); format: functional; procedure, shortened: as §1
[18] = test system: Woodchuck hepatitis virus; test: Antiviral activity against Woodchuck hepatitis virus infected in woodchuck assessed as reduction of viral antigen positive hepatocytes at 15 mg/kg, po qd measured on 36th week on 48 weeks study (reference value: 41 +/- 25 %); format: functional, Hepatocyte; design: scale not given: the % may be the effect or the level left
Procedure, shortened: (§5)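 Chronic WHV-carrier woodchucks, 5 per group, 15 mg/kg/day oral once daily for 48 weeks in liquid diet. Liver biopsies were taken at pretreatment, weeks 12, 36, 48 and week 60. Percentage of hepatocytes positive for WHcAg was given as group mean ± SD and compared with pretreatment and placebo.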

[19] = test system: Woodchuck hepatitis virus; test: Antiviral activity against Woodchuck hepatitis virus infected in woodchuck assessed as reduction of viral RNA level per ug of total cell DNA at 15 mg/kg, po qd measured on 12th week on 48 weeks study (reference value: 46 +/- 25 pg); format: functional; procedure, shortened: as §1
[20] = test system: Woodchuck hepatitis virus; test: Antiviral activity against Woodchuck hepatitis virus infected in woodchuck assessed as reduction of viral antigen positive hepatocytes at 15 mg/kg, po qd for 48 weeks measured on 60th week (reference value: 26 %); format: functional, Hepatocyte; design: scale not given: the % may be the effect or the level left; procedure, shortened: as §5
[21] = test system: Woodchuck hepatitis virus; test: Antiviral activity against Woodchuck hepatitis virus infected in woodchuck assessed as absent of lesion in lobular hepatitis at 15 mg/kg, po qd measured on 36th week on 48 weeks study; format: functional, organism-based; design: dose 15 mg/kg
Procedure, shortened: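 Chronic WHV-carrier adult woodchucks (inoculated at 3 days of age), 5 per group, dosed orally once daily for 48 weeks by dose syringe, drug in saline suspended in semisynthetic liquid diet; placebo is diet alone. Ultrasound-guided needle liver biopsies under ketamine/xylazine, formalin-fixed, H&E stained; portal and lobular hepatitis graded 0 (absent) to 4 (most severe).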

Compound | Activity [1] | Activity [2] | Activity (Marmota monax [3]) | Activity (Marmota monax [4]) | Activity [5] | Activity (Marmota monax [6]) | Activity [7] | Activity (Marmota monax [8]) | Activity [9] | Activity [10] | Activity [11] | Activity [12] | Activity [13] | Activity (Marmota monax [14]) | Activity [15] | Activity [16] | Activity [17] | Activity [18] | Activity [19] | Activity [20] | further results
CC(C)(C)C(=O)OCOP(=O)(COCCn1cnc2c(N)ncnc21)OCOC(=O)C(C)(C)C [ADEFOVIR DIPIVOXIL] | 24 pg | 4.8 log10ng/ml | Toxic | Toxic | 1147 pg | Toxic | 324 pg | Toxic | 2% | 1% | Active | 151 pg | 330 pg | Non-toxic | Active | 4.1 log10ng/ml | 34 pg | 45% | 33 pg | 48% | Activity [21]: Active
CC(C)OC(=O)OCOP(=O)(CO[C@H](C)Cn1cnc2c(N)ncnc21)OCOC(=O)OC(C)C.O=C(O)/C=C/C(=O)O [TENOFOVIR DISOPROXIL FUMARATE] | 31 pg | 2.9 log10ng/ml | Toxic | Toxic | 1374 pg | Toxic | 443 pg | Toxic | 1% | 0% | Active | 704 pg | 870 pg | Non-toxic | Active | 3.6 log10ng/ml | 25 pg | 20% | 30 pg | 39% | Activity [21]: Active
